This is an account of results in ChEMBL document CHEMBL4402547, “Synthesis and Pharmacological Characterization of Conformationally Restricted Retigabine Analogues as Novel Neuronal Kv7 Channel Activators” (J Med Chem, 2020).

Active and inactive are the calls of the source. No cut-off for these calls is given here. A value given as a limit tells only on which side of the number the result lay.

In test [1] the target is T1, Potassium voltage-gated channel subfamily KQT member 2 (Homo sapiens, UniProt O43526). Description: Activation of human Kv7.2 expressed in CHO cells assessed as increase in current amplitude at 10 uM measured at holding potential of 0 mV by whole cell patch clamp electrophysiology assay relative to control. It counts as cell-based. The gist of the method: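 Transiently transfected CHO cells expressing human Kv7.2, whole-cell patch clamp at 20–22°C in HEPES-buffered saline pH 7.4. Cells held at −80 mV and ramped −80 to +20 mV over 3 s, before and during 10 μM drug. Ramp current at 0 mV taken as drug/control ratio; mean ± SEM of ≥3 cells, ≥2 transfections.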
T1 sequence (O43526 whole entry): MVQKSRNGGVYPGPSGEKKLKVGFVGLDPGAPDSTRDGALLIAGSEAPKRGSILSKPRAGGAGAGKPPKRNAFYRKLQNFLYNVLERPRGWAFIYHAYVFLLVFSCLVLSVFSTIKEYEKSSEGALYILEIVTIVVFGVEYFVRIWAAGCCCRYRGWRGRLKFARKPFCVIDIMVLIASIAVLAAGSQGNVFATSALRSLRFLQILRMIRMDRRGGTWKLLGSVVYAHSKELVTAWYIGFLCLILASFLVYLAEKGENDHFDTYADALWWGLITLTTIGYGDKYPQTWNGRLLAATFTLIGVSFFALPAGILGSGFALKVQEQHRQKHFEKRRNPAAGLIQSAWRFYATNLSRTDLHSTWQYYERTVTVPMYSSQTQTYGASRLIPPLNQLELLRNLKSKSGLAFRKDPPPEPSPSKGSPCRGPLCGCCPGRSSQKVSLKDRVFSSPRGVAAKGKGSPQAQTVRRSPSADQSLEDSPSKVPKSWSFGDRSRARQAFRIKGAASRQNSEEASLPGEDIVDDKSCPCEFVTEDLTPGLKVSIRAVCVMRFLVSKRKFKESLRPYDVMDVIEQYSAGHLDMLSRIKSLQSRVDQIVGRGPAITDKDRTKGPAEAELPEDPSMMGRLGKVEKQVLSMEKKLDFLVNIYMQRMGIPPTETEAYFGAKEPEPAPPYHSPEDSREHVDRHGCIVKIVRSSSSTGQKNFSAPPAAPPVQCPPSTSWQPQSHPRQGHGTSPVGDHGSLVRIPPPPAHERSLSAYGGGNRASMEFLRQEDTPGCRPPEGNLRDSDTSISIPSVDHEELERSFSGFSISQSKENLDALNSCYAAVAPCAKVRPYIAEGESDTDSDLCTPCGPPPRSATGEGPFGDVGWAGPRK

The nature of test [2]: Photostability of compound in pH 7.4 buffer assessed as compound degradation at 100 ug/ml incubated for 6 hrs under natural solar light-irradiation by HPLC analysis relative to control. The gist of the method: (§1)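 DMSO solutions diluted in pH 7.4 buffer, held in 1 cm quartz cells and exposed to natural daylight. Light-shielded controls kept at 37°C in foil. Aliquots drawn at set intervals and parent compound loss measured by UHPLC: C18 column, 0.1% TFA water/acetonitrile gradient, 45°C, detection at 254 nm.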

The target of test [3] is T1, Potassium voltage-gated channel subfamily KQT member 2. Description: Activation of human Kv7.2 expressed in CHO cells assessed as increase in current amplitude at 10 uM measured at holding potential of -40 mV by whole cell patch clamp electrophysiology assay relative to control. It counts as cell-based. The gist of the method:
(§2)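 CHO cells transiently co-transfected (Lipofectamine 2000, 4 μg total cDNA, EGFP marker) with human channel cDNA in pcDNA3.1, recorded 24 h later. Whole-cell patch clamp at 20–22°C, 3–5 MΩ pipettes, perfused extracellular solution pH 7.4. Held at −80 mV; 3-s ramps −80 to +20 mV ± 10 μM drug. Current at −40 mV with vs without drug expressed as ratio; ≥3 cells from ≥2 transfections, mean ± SEM.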

Test [4] is described as follows: Photostability of compound in pH 7.4 buffer assessed as compound degradation at 100 ug/ml incubated for 4 hrs under natural solar light-irradiation by HPLC analysis relative to control. In a few lines:
as §1

Test [5] is described as follows: Photostability of compound in pH 7.4 buffer assessed as compound degradation at 100 ug/ml incubated for 2 hrs under natural solar light-irradiation by HPLC analysis relative to control. The gist of the method: as §1
Test [6] concerns Potassium voltage-gated channel subfamily KQT member 2 (Homo sapiens), O43526 [F168L]. Description: Activation of ICA-insensitive human Kv7.2 F168L mutant expressed in CHO cells assessed as increase in channel current amplitude at 10 uM measured at holding potential of -40 mV by whole cell patch clamp electrophysiology assay. In kind it is cell-based. The gist of the method: as §2
Potassium voltage-gated channel subfamily KQT member 2 (Homo sapiens), O43526 [F168L], sequence (O43526 whole entry F168L): as the sequence (O43526 whole entry) above, with F168L counted along it

Test [7] relates to Potassium voltage-gated channel subfamily KQT member 2 (Homo sapiens), O43526 [W236L]. Description: Activation of human Kv7.2 W236L mutant expressed in CHO cells assessed as channel current amplitude at 10 uM measured at holding potential of -40 mV by whole cell patch clamp electrophysiology assay. In kind it is cell-based. In a few lines: as §2
Potassium voltage-gated channel subfamily KQT member 2 (Homo sapiens), O43526 [W236L], sequence (O43526 whole entry W236L): as the sequence (O43526 whole entry) above, with W236L counted along it

On to `O=S(=O)(Nc1ccc2c(c1)CCN2Cc1ccc(F)cc1F)C1CCCCC1`, for which the outcome in test [1] was Active. The Drug degradation in test [2] was > 99%; in test [4] it was 81.7%; in test [5], 33.5%. In addition, the result in test [3] was inactive.
`CCCCCCCCCCCCCCCC(=O)Nc1ccc2c(ccn2Cc2ccc(C(F)(F)F)cc2)c1`: the result in test [1] and in test [3] was inactive.
Turning to `O=C(c1ccc(F)cc1)N1CCc2cc(NS(=O)(=O)C3CCCCC3)ccc21`, the result in test [1] and in test [3] was inactive.
Regarding `COc1ccc(CN2c3ccc(NS(=O)(=O)C4CCCCC4)cc3CC2C)cc1` (racemic), the outcome in test [1] and in test [3] was inactive.
`O=S(=O)(Nc1ccc2c(c1)CCN2Cc1ccc(F)cc1)N1CCCCCC1`: the outcome in test [1] and in test [3] was inactive.
For `O=C(CC1CCCCC1)Nc1ccc2c(c1)CCN2Cc1ccc(F)cc1`, the result in test [1] and in test [3] was inactive.
In the case of `CCOC(=O)Nc1ccc(NCc2ccc(F)cc2)nc1N`, the outcome in test [1] and in test [3] was Active.
Take `COc1ccc(CN2CCc3cc(NS(=O)(=O)C4CCCCC4)ccc32)cc1`: the outcome in test [1] was Active. In addition, the values for the Drug degradation in test [2], in test [4] and in test [5] were > 99%, 84.7% and 37.5%, respectively. Also, in test [3], the result was inactive.
In the case of `O=S(=O)(Nc1ccc2c(c1)CCN2CCc1ccc(F)cc1)C1CCCCC1`, the result in test [1] and in test [3] was inactive.
As for `CC(=O)Nc1ccc2c(c1)CCN2Cc1ccc(F)cc1`, the result in test [1] and in test [3] was inactive.
In the case of `O=S(=O)(Nc1ccc2c(c1)CCN2Cc1ccc(C(F)(F)F)cc1)C1CCCCC1`, the result in test [1] and in test [3] was inactive.
As for `CCCCCCC(=O)Nc1ccc2c(c1)CCC/C2=C\c1ccc(C(F)(F)F)cc1`, the result in test [1] and in test [3] was inactive.
For `O=C(Nc1ccc2c(c1)CCN2Cc1ccc(F)cc1)NC1CCCCC1`, the outcome in test [1] and in test [3] was inactive.
As to `CCCCCCC(=O)Nc1ccc2c(ccn2Cc2ccc(OCOC)cc2)c1`, the result in test [1] and in test [3] was inactive.
As for `CC1(C)[C@H]2CC[C@]1(CS(=O)(=O)Nc1ccc3c(c1)CCN3Cc1ccc(F)cc1)C(=O)C2`, the outcome in test [1] and in test [3] was inactive.
With `CCCCCCC(=O)Nc1ccc2c(ccn2Cc2ccc(O)cc2)c1`, the result in test [1] and in test [3] was inactive.
Turning to `CCCCCCC(=O)Nc1ccc2c(c1)CCCC2Cc1ccc(C(F)(F)F)cc1` (racemic), the result in test [1] and in test [3] was inactive.
Consider `O=C(Cc1ccc(Cl)cc1)N1CCc2cc(NS(=O)(=O)C3CCCCC3)ccc21`, for which the result in test [1] and in test [3] was inactive.
Turning to `CC1(C)[C@@H]2CC[C@@]1(CS(=O)(=O)Nc1ccc3c(c1)CCN3Cc1ccc(F)cc1)C(=O)C2`, the result in test [1] and in test [3] was inactive.
Consider `CC(C)CS(=O)(=O)Nc1ccc2c(c1)CCN2Cc1ccc(F)cc1`, for which the outcome in test [1] and in test [3] was inactive.
As for `O=S(=O)(Nc1ccc2c(c1)CCN2Cc1ccc(F)cc1)c1ccccc1`, the result in test [1] and in test [3] was inactive.
As for `CCCCN(C)CC(=O)Nc1ccc2c(ccn2Cc2ccc(C(F)(F)F)cc2)c1`, the result in test [1] and in test [3] was inactive.
On to `O=C(Nc1ccc2c(c1)CCN2Cc1ccc(F)cc1)C1CCCCC1`, for which the outcome in test [1] and in test [3] was inactive.
With `O=S(=O)(Nc1ccc2c(ccn2Cc2ccc(F)cc2)c1)C1CCCCC1`, the result in test [1] was Active. In addition, the Drug degradation in test [2] amounted to 23.1%; in test [4], 15.8%; in test [5], 6.46%. Moreover, in test [3], the result was inactive.
As for `CC(C)[C@H]1CC[C@H](C)C[C@@H]1OC(=O)Nc1ccc2c(c1)CCN2Cc1ccc(F)cc1`, the result in test [1] and in test [3] was inactive.
As to `O=S(=O)(Nc1ccc2c(c1)CCN2Cc1ccc(F)c(F)c1)C1CCCCC1`, the result in test [1] and in test [3] was inactive.
`CCOC(=O)Nc1ccc2c(c1)CCN2Cc1ccc(F)cc1`: the outcome in test [1] and in test [3] was inactive.
With `O=[N+]([O-])c1cc(Br)ccc1CN1CCc2cc(NS(=O)(=O)C3CCCCC3)ccc21`, in test [1], the outcome was Active. The outcome in test [3] was inactive.
Taken in the same sequence, the figures for `CCCCNCC(=O)Nc1ccc2c(ccn2Cc2ccc(C(F)(F)F)cc2)c1` were “inactive” and “inactive”.
As for `COc1ccc(Cn2ccc3cc(NS(=O)(=O)C4CCCCC4)ccc32)cc1`, the outcome in test [1] and in test [3] was inactive.
For the compound `O=S(=O)(Nc1ccc2c(c1)CCN2Cc1ccc(C(F)(F)F)cc1C(F)(F)F)C1CCCCC1`, the outcome in test [1] and in test [3] was inactive.
Consider `CCCCS(=O)(=O)Nc1ccc2c(c1)CCN2Cc1ccc(F)cc1`, for which the result in test [1] and in test [3] was inactive.
Regarding `CCCCCCS(=O)(=O)Nc1ccc2c(c1)CCN2Cc1ccc(F)cc1`, the result in test [1] and in test [3] was inactive.
As to `O=C(Nc1ccc(Cl)nc1)c1ccc(F)c(F)c1`, the result in test [1], in test [3] and in test [7] was Active. Moreover, the outcome in test [6] was inactive.
Turning to `CC(C)(C)CNC(=N)Nc1ccc2c(c1)CCN2Cc1ccc(F)cc1`, the outcome in test [1] and in test [3] was inactive.
In the case of `CCCCCCC(=O)Nc1ccc2c(c1)CCC/C2=C/c1ccc(C(F)(F)F)cc1`, the outcome in test [1] and in test [3] was inactive.
For `CC(C)(C)CNC(=O)Nc1ccc2c(c1)CCN2Cc1ccc(F)cc1`, the outcome in test [1] and in test [3] was inactive.
Regarding `CC1CC(C)CN(S(=O)(=O)Nc2ccc3c(c2)CCN3Cc2ccc(F)cc2)C1` (stereo unspecified), the result in test [1] and in test [3] was inactive.
On to `O=S(=O)(Nc1ccc2c(ccn2Cc2ccc(C(F)(F)F)cc2)c1)C1CCCCC1`, for which the outcome in test [1] and in test [3] was inactive.
As for `O=S(=O)(CCC1CCCCC1)Nc1ccc2c(ccn2Cc2ccc(F)cc2)c1`, the outcome in test [1] and in test [3] was inactive.
